Assay results published in ChEMBL document CHEMBL5724801, “EUbOPEN Chemogenomics Library - Multiplex” (2024).
Values joined by “and” are separate entries in the source; they are usually repeats but may differ in a detail not shown here. Equal entries are not always repeated.

System: U2OS
Assay: Multiplex assay against U2OS
Assay type: toxicity, cell-based
Conditions: human
Method in brief: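 Compound was added to live cells that had been stained at seeding with Hoechst33342, BioTracker Green Microtubule Cytoskeleton Dye, MitoTracker Red and Annexin V Alexa Fluor 680, and imaging followed on a CQ1 microscope at 37°C and 5% CO2. CellPathfinder machine-learning gating divided cells into Hoechst high-intensity objects or normal cells, normal cells into healthy, pyknosed or fragmented nuclei, and pyknosed cells into mitotic or apoptotic. Tubulin, mitochondrial-mass and membrane-permeability phenotypes are per cents of healthy-nucleus cells.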

[1] = 12 h, 1 µM, compound concentration 1 uM
[2] = 12 h, 10 µM, compound concentration 10 uM
[3] = 24 h, 1 µM, compound concentration 1 uM
[4] = 24 h, 10 µM, compound concentration 10 uM
[5] = 48 h, 1 µM, compound concentration 1 uM
[6] = 48 h, 10 µM, compound concentration 10 uM

SMILES: CN(C)Cc1cccc(NC(=C2C(=O)Nc3cc(C(N)=O)ccc32)c2ccccc2)c1
- Population Apoptotic (%) [1]: 37.78% and 38.1%
- Population Fragmented Nuclei (%) [1]: 1.29% and 3.85%
- Population Healthy Nuclei (%) [1]: 87.11% and 82.69%
- Population Hoechst High Intensity Objects (%) [1]: 0%
- Population Membrane Permeable-Phenotype (%) [1]: 1.78% and 2.33%
- Population Mitochondria Different-Phenotype (%) [1]: 0.59% and 5.43%
- Population Mitotic Cells (%) [1]: 62.22% and 61.9%
- Population Normal (%) [1]: 100%
- Population Pyknosed Nuclei (%) [1]: 11.6% and 13.46%
- Population Tubulin-Different-Phenotype (%) [1]: 1.18% and 0%
- Total Cell Count [1]: 388 and 156
- Population Apoptotic (%) [2]: 35.71% and 43.75%
- Population Healthy Nuclei (%) [2]: 86.17% and 71.36%
- Population Hoechst High Intensity Objects (%) [2]: 0%
- Population Membrane Permeable-Phenotype (%) [2]: 3.66% and 11.27%
- Population Mitotic Cells (%) [2]: 64.29% and 56.25%
- Population Normal (%) [2]: 100%
- Population Pyknosed Nuclei (%) [2]: 10.19% and 8.04%
- Population Tubulin-Different-Phenotype (%) [2]: 6.48% and 4.93%
- Total Cell Count [2]: 412 and 199
- Population Apoptotic (%) [3]: 42% and 39.29%
- Population Fragmented Nuclei (%) [3]: 1.87% and 0.52%
- Population Healthy Nuclei (%) [3]: 88.81% and 84.97%
- Population Hoechst High Intensity Objects (%) [3]: 0%
- Population Membrane Permeable-Phenotype (%) [3]: 1.89% and 4.27%
- Population Mitochondria Different-Phenotype (%) [3]: 0.42% and 6.1%
- Population Mitotic Cells (%) [3]: 58% and 60.71%
- Population Normal (%) [3]: 100%
- Population Pyknosed Nuclei (%) [3]: 9.33% and 14.51%
- Population Tubulin-Different-Phenotype (%) [3]: 1.47% and 0.61%
- Total Cell Count [3]: 536 and 193
- Population Apoptotic (%) [4]: 50.75% and 51.72%
- Population Healthy Nuclei (%) [4]: 82.77% and 70.62%
- Population Hoechst High Intensity Objects (%) [4]: 0%
- Population Membrane Permeable-Phenotype (%) [4]: 2.06% and 8.72%
- Population Mitotic Cells (%) [4]: 49.25% and 48.28%
- Population Normal (%) [4]: 100%
- Population Pyknosed Nuclei (%) [4]: 14.26% and 13.74%
- Population Tubulin-Different-Phenotype (%) [4]: 4.88% and 2.68%
- Total Cell Count [4]: 470 and 211
- Population Apoptotic (%) [5]: 48.91% and 34.38%
- Population Fragmented Nuclei (%) [5]: 3.29% and 3.37%
- Population Healthy Nuclei (%) [5]: 86.93% and 86.81%
- Population Hoechst High Intensity Objects (%) [5]: 0.11% and 0%
- Population Membrane Permeable-Phenotype (%) [5]: 1.34% and 2.47%
- Population Mitochondria Different-Phenotype (%) [5]: 0.37% and 3.53%
- Population Mitotic Cells (%) [5]: 51.09% and 65.62%
- Population Normal (%) [5]: 99.89% and 100%
- Population Pyknosed Nuclei (%) [5]: 9.78% and 9.82%
- Population Tubulin-Different-Phenotype (%) [5]: 1.1% and 0.71%
- Total Cell Count [5]: 942 and 326
- Population Apoptotic (%) [6]: 57.52% and 51.28%
- Population Healthy Nuclei (%) [6]: 81.24% and 71.84%
- Population Hoechst High Intensity Objects (%) [6]: 0%
- Population Membrane Permeable-Phenotype (%) [6]: 3.41% and 6.53%
- Population Mitochondria Different-Phenotype (%) [6]: 0.33% and 7.54%
- Population Mitotic Cells (%) [6]: 42.48% and 48.72%
- Population Normal (%) [6]: 100%
- Population Pyknosed Nuclei (%) [6]: 14.93% and 14.08%
- Population Tubulin-Different-Phenotype (%) [6]: 4.88% and 7.04%
- Total Cell Count [6]: 757 and 277

SMILES: Cl.Clc1ccc2nsnc2c1NC1=NCCN1 [TIZANIDINE HYDROCHLORIDE]
- Population Apoptotic (%) [1]: 82% and 85%
- Population Fragmented Nuclei (%) [1]: 20% and 10%
- Population Healthy Nuclei (%) [1]: 73% and 78%
- Population Hoechst High Intensity Objects (%) [1]: 2% and 1%
- Population Membrane Permeable-Phenotype (%) [1]: 6% and 3%
- Population Mitochondria Different-Phenotype (%) [1]: 1% and 2%
- Population Mitotic Cells (%) [1]: 17% and 14%
- Population Normal (%) [1]: 97% and 98%
- Population Pyknosed Nuclei (%) [1]: 5% and 10%
- Population Tubulin-Different-Phenotype (%) [1]: 2% and 3%
- Total Cell Count [1]: 306 and 140
- Population Apoptotic (%) [2]: 77% and 90%
- Population Fragmented Nuclei (%) [2]: 31% and 22%
- Population Healthy Nuclei (%) [2]: 61% and 66%
- Population Hoechst High Intensity Objects (%) [2]: 2%
- Population Membrane Permeable-Phenotype (%) [2]: 7% and 14%
- Population Mitochondria Different-Phenotype (%) [2]: 2% and 7%
- Population Mitotic Cells (%) [2]: 22% and 10%
- Population Normal (%) [2]: 97%
- Population Pyknosed Nuclei (%) [2]: 6% and 10%
- Total Cell Count [2]: 280 and 98
- Population Apoptotic (%) [3]: 90% and 89%
- Population Fragmented Nuclei (%) [3]: 19% and 15%
- Population Healthy Nuclei (%) [3]: 72% and 73%
- Population Hoechst High Intensity Objects (%) [3]: 0% and 4%
- Population Membrane Permeable-Phenotype (%) [3]: 4% and 7%
- Population Mitochondria Different-Phenotype (%) [3]: 2% and 4%
- Population Mitotic Cells (%) [3]: 9% and 10%
- Population Normal (%) [3]: 99% and 95%
- Population Pyknosed Nuclei (%) [3]: 8% and 11%
- Population Tubulin-Different-Phenotype (%) [3]: 5% and 6%
- Total Cell Count [3]: 381 and 172
- Population Apoptotic (%) [4]: 65% and 86%
- Population Fragmented Nuclei (%) [4]: 29% and 25%
- Population Healthy Nuclei (%) [4]: 62% and 61%
- Population Hoechst High Intensity Objects (%) [4]: 2%
- Population Membrane Permeable-Phenotype (%) [4]: 4% and 12%
- Population Mitochondria Different-Phenotype (%) [4]: 1% and 7%
- Population Mitotic Cells (%) [4]: 34% and 13%
- Population Normal (%) [4]: 97%
- Population Pyknosed Nuclei (%) [4]: 8% and 13%
- Population Tubulin-Different-Phenotype (%) [4]: 1% and 11%
- Total Cell Count [4]: 327 and 118
- Population Apoptotic (%) [5]: 86% and 90%
- Population Fragmented Nuclei (%) [5]: 11% and 17%
- Population Healthy Nuclei (%) [5]: 80% and 74%
- Population Hoechst High Intensity Objects (%) [5]: 1% and 3%
- Population Membrane Permeable-Phenotype (%) [5]: 2% and 5%
- Population Mitochondria Different-Phenotype (%) [5]: 1% and 2%
- Population Mitotic Cells (%) [5]: 13% and 9%
- Population Normal (%) [5]: 98% and 96%
- Population Pyknosed Nuclei (%) [5]: 7% and 8%
- Population Tubulin-Different-Phenotype (%) [5]: 2% and 3%
- Total Cell Count [5]: 512 and 260
- Population Apoptotic (%) [6]: 93% and 76%
- Population Fragmented Nuclei (%) [6]: 18% and 22%
- Population Healthy Nuclei (%) [6]: 75% and 65%
- Population Hoechst High Intensity Objects (%) [6]: 2% and 4%
- Population Membrane Permeable-Phenotype (%) [6]: 5% and 15%
- Population Mitochondria Different-Phenotype (%) [6]: 1% and 5%
- Population Normal (%) [6]: 97% and 95%
- Population Pyknosed Nuclei (%) [6]: 6% and 11%
- Population Tubulin-Different-Phenotype (%) [6]: 3% and 7%
